Assay results taken from ChEMBL document CHEMBL5376013, “Design, synthesis and biological evaluation of novel morpholinopyrimidine-5-carbonitrile derivatives as dual PI3K/mTOR inhibitors” (RSC Med Chem, 2024).

Experiments:
SR [1] = experiment: Antiproliferative activity against human SR cells assessed as inhibition of cell growth; format: functional, cell-based
Procedure, shortened: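 SR leukemia cells from ATCC were cultured in DMEM with 10% FBS, 10 ug/ml insulin and 1% penicillin-streptomycin. Reconstituted MTT was added at 10% of culture volume for 2–4 h. Formazan was dissolved in solubilization solution and read at 570 nm. Viability was calculated as treated A570 over untreated A570 ×100, with dose-response curves.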

[2] = Inhibition of PI3K (unknown origin); set-up: species or system Homo sapiens
Procedure, shortened: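 ELISA kit PI3 kinase assay with LY294002 as reference. Inhibitor preincubated 10 min before PIP2 substrate in kinase reaction buffer (25 µl final), 1 h reaction. Product detected by competition with biotinylated PIP3 for GRP1, with SA-HRP and TMB colour.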

[3] = Cytotoxicity against human PCS-800-011 cells assessed as inhibition of cell growth by MTT assay; format: toxicity, cell-based
SR [4] = experiment: cells; settings: Homo sapiens
[5] = biological target: Serine/threonine-protein kinase mTOR (Homo sapiens, UniProt P42345); experiment: Inhibition of mTOR (unknown origin) incubated for 1 hr by ELISA analysis
Procedure, shortened: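 Glutathione-coated plate loaded with mTOR substrate (1 h, room temperature). mTOR with compound in 2X kinase assay buffer, 30 min at 30 °C, then stop solution. Phospho-p70S6K-T389 detected by primary antibody, then HRP conjugate (1 h each), TMB, A450 with 540 or 595 nm reference.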

MCF7 = experiment: Antiproliferative activity against human MCF7 cells assessed as inhibition of cell growth by MTT assay; format: functional, cell-based
A549 = experiment: Antiproliferative activity against human A549 cells assessed as inhibition of cell growth by MTT assay; format: functional, cell-based
PC-3 = experiment: Antiproliferative activity against human PC-3 cells assessed as inhibition of cell growth by MTT assay; format: functional, cell-based

`COc1ccc(-c2nc(N/N=C/c3cccc(O)c3)nc(N3CCOCC3)c2C#N)cc1` gave an IC50 (SR [1]) of 13.6 µM and an IC50 [2] of 6.09 µM.

Work on `CN[C@@H]1C[C@H]2O[C@@](C)([C@@H]1OC)n1c3ccccc3c3c4c(c5c6ccccc6n2c5c31)C(=O)NC4` [STAUROSPORINE] yielded an IC50 [3] of 18.3 µM.

Compound `O=c1[nH]cc(F)c(=O)[nH]1` [FLUOROURACIL] has an IC50 (SR [4]) of 7.38 µM.

`COc1ccc(-c2nc(N/N=C/c3cccc(Br)c3)nc(N3CCOCC3)c2C#N)cc1` showed an IC50 (SR [1]) of 0.76 µM and an IC50 [2] of 6.09 µM.

In the case of `COc1cccc2c1C(=O)c1c(O)c3c(c(O)c1C2=O)C[C@@](O)(C(=O)CO)C[C@@H]3O[C@H]1C[C@H](N)[C@H](O)[C@H](C)O1` [DOXORUBICIN], the IC50 (SR [4]) is reported as 0.59 µM.

`COc1ccc(-c2nc(N/N=C/c3ccc(O)c(OC)c3)nc(N3CCOCC3)c2C#N)cc1` gave an IC50 (SR [1]) of 4.37 µM and an IC50 [2] of 6.09 µM.

For `CO[C@H]1C[C@@H]2CC[C@@H](C)[C@@](O)(O2)C(=O)C(=O)N2CCCC[C@H]2C(=O)O[C@H]([C@H](C)C[C@@H]2CC[C@@H](OCCO)[C@H](OC)C2)CC(=O)[C@H](C)/C=C(\C)[C@@H](O)[C@@H](OC)C(=O)[C@H](C)C[C@H](C)/C=C/C=C/C=C/1C` [EVEROLIMUS], the IC50 [5] was 0.53 µM.

`O=S1(=O)CCc2nc(N3N=C(c4ccc(F)cc4)C[C@@H]3c3ccc(Cl)c(Cl)c3)nc(N3CCOCC3)c2C1` showed an IC50 (MCF7) of 30.7 µM, an IC50 (A549) of 23.8 µM and an IC50 (PC-3) of 19.1 µM.
